# High-throughput results as filed in PubChem.
# An excerpt weighted towards active compounds, which were near 8.2% of everything screened.
# HePTP inhibitor – inhibitors of human HePTP phosphatase; recombinant HePTP phosphatase activity, OD absorbance; inhibition, % at 20 µM; 0.64% of 110,000 active; in the data active = inhibition above about 50%; inconclusive = no clear call, values can overlap the other calls;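 note: plate controls were vehicle for no effect and reference inhibitor for full effect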
# D1 mod – D1 dopamine receptor (human) allosteric modulation; P21728; HEK293 D1, CRE-luciferase, dopamine EC30 potentiation; actives deviate in either direction; B-score at 10 µM; 5.9% of 58,000 active;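 active = luminescence count or its row- and column-corrected plate score outside the 99.7% band of the plate's sample wells, on either side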
# SF-1 act – activates the human nuclear receptor SF-1; Q13285; CHO-K1 Gal4-SF-1 LBD luciferase reporter; % increase over DMSO SF-1-specific signal; activation, % at 10 µM; 1.9% of 65,000 active; AID 522;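 active = activation above the mean activation of all tested compounds plus 3 SD, cut at about 50% in these data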
#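 Test system: transient Gal4-SF-1 LBD reporter, CHO-K1; Amount: 4,000 CHO-K1 cells per well; Doses: 10 µM only; Timing: compound exposure 20 h at 37 °C; Signal: luciferase light emission; Read-out basis: percent activation relative to DMSO median and mock-transfected background; Control set: DMSO negative control and −SF1 background wells; Replicates: one test per compound.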
# M1 ag – agonists of M1 muscarinic receptor. CHO-M1 cells, Fluo-4 calcium fluorescence, agonist mode; hits give high values. B-score at 10 µM. 3% of 64,000 active;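 active = fluorescence rise, raw or as B-score row- and column-corrected plate score, outside the 99.7% band of its plate's samples, either direction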
# RORa activator – activates the human nuclear receptor RORA. CHO-K1 Gal4-RORA LBD luciferase reporter, luminescence; percent increase over mock-subtracted basal signal. activation, % at 10 µM. AID 560. 1.5% of 65,000 active. P35398;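 active = activation above the mean of all tested compounds plus 3 SD, cut at about 49% in these data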;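 note: 0% = DMSO-treated RORA cells and 100% = added signal equal to DMSO minus mock-transfected cells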
# M1 antagonist – antagonists of rat M1 muscarinic receptor | CHO-M1 cells, Fluo-4 calcium, ACh EC80 antagonist mode; hits give low values | B-score at 10 µM | 3.4% of 64,000 active | P08482;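 active = calcium fluorescence response, raw or row-and-column corrected B-score, differing from the plate sample mean either way at a set confidence level, mostly lower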
# Target sequence (P08482 whole entry, looked up): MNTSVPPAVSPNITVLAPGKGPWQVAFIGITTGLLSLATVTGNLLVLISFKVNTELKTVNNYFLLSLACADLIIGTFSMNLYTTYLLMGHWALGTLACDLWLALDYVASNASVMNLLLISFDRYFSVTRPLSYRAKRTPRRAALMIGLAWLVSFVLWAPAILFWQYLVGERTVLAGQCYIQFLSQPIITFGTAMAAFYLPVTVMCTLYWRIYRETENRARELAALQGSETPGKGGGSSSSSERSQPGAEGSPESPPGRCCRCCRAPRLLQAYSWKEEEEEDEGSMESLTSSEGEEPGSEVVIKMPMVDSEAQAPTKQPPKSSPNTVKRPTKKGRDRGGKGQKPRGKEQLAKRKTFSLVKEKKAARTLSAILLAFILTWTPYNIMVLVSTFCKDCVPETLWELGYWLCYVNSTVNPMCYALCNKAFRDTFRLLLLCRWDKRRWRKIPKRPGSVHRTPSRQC
# M1 ag confirm – confirmation of rat M1 muscarinic receptor agonists. fluorescence change (max-min) at 10 µM. 19% of 1,700 active. CHO-M1 cells, Fluo-4 calcium fluorescence, agonist mode; actives lie on both sides. AID 1488. shares compounds with M1 ag;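 active = fluorescence change differs from the solvent-only DMSO control mean at a set confidence level in both duplicate runs; inconclusive = differs from solvent-only control mean in just one of two runs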;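 note: an EC20 dose of acetylcholine follows compound addition during the same imaging run; raw fluorescence intensity difference in instrument units with no normalization to controls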
# M4 agonist ctr – rat M4 muscarinic agonism, M1 counter-screen. 9% of 1,700 active. AID 1741. shares compounds with M1 ag. fluorescence change (max-min) at 10 µM. CHO M4/Gqi5 cells, Fluo-4 calcium fluorescence, agonist mode; actives lie on both sides;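 active = fluorescence change differing from the plate's solvent-only control wells at 99.7% confidence in both duplicates, whether higher or lower; inconclusive = differs from solvent controls in only one of two duplicates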
# M1 antag conf – confirmation of rat M1 muscarinic receptor antagonists | 43% of 1,700 active | CHO-M1 cells, Fluo-4 calcium, ACh EC80 antagonism; hits give low values | calcium response (max-min fluorescence) at 10 µM | AID 677 | shares compounds with M1 antagonist;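 active = calcium response below the same-plate mean of wells given acetylcholine alone at its 80%-effect dose, minus 3 SD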;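 note: raw fluorescence intensity difference in arbitrary instrument units and not normalized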
# mGluR4 antag – selectivity test for M1 antagonists: human mGluR4 receptor | 0.9% of 1,700 active | AID 678 | shares compounds with M1 antagonist | CHO-mGluR4 calcium flux, Fluo-4 fluorescence, glutamate EC80; hits give low values | fluorescence response (max-min) at 10 µM;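 active = fluorescence response below the plate's average for near-maximal glutamate wells, less 3 SD of those wells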;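 note: raw unnormalized fluorescence span taken in the window right after glutamate addition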
# D1 mod confirm – confirmation of human D1 dopamine receptor allosteric modulators. shares compounds with D1 mod. HEK293 D1 CRE-luciferase, dopamine EC30 potentiation; hits give high values. luminescence at 10 µM. 88% of 2,200 active. AID 642;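 active = luminescence in either of two replicates above the same-plate mean plus 3 SD of the low-dose dopamine control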
# D1 ag no DA – activates D1 CRE-luciferase signal without dopamine present | HEK293 D1 CRE-luciferase, luminescence, no dopamine; hits give high values | shares compounds with D1 mod | 0.8% of 1,900 active | luminescence at 10 µM; in the data active = luminescence above about 3900
# Isoprot counter – isoproterenol response counter-screen activity for D1 modulators. 63% of 2,200 active. HEK293 D1 CRE-luciferase, isoproterenol EC30 counter-screen. shares compounds with D1 mod. AID 647. calls only at 10 µM;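 active = luminescence in either replicate above plate mean of wells with a partly effective reference agonist dose plus 3 SD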;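 note: isoproterenol raises cAMP through native beta-adrenoceptor Gs so signal bypasses D1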
# Active calls of the source: *; ? = inconclusive; nt = no result shown; + = active, no number.
SMILES,HePTP inhibitor,D1 mod,SF-1 act,M1 ag,RORa activator,M1 antagonist,M1 ag confirm,M4 agonist ctr,others
CCCCn1c(O)c(C(CC)=NCc2ccc3c(c2)OCO3)c(=O)[nH]c1=O,5,7.4*,-8,4.3*,3,-0.8,5.3,-24,D1 mod confirm=12520*;D1 ag no DA=1728;Isoprot counter=+
CNCC(O)c1cccc(OC(=O)c2ccccc2C)c1 (stereo not given),-5,-0.61,18,-3.3*,-14,0.58,-14,?,
OCC1(CO)COC(c2cccnc2)N1 (stereo not given),2,-0.97,10,0.019,1,0.38,nt,nt,
CCC(CC)C1C(C#N)=C(N)Oc2c1c(=O)oc1ccccc21 (stereo not given),-3,nt,nt,nt,nt,nt,nt,nt,
Cc1nc2ccccc2c(=O)n1-c1ccccn1,0,-0.33,9,0.34,12,-0.12,nt,nt,
O=S1(=O)CC2(N3CCOCC3)CCCCCCC21 (stereo not given),3,-0.22,26,2.9*,7,0.45,-12,-39,
O=c1[nH]c(=O)n(C2CCCCC2)c(O)c1C=NCCCn1ccnc1,4,2.2,9,0.88,-24,0.97,nt,nt,
O=C(c1cc(-c2cccnc2)nc2ccc(Cl)cc12)N1CCC2(CC1)OCCO2,1,-0.54,0,2.8*,6,-1.1,-35*,-90,
O=C(c1ccc(Cl)cc1)C12CN3CN(CN(C3)C1)C2,-5,0.12,8,-1.5,8,-0.36,nt,nt,
O=c1[nH]c(=O)n(CCc2ccc(F)cc2)c(O)c1C=NCCCn1ccnc1,4,0.1,2,-0.69,-6,0.25,nt,nt,
CCn1c(=O)cc(SCC(=O)N2CCC3(CC2)OCCO3)c2ccccc21,5,nt,-19,1,-7,0.19,nt,nt,
CCCC(=O)OCC[N+](C)(C)C,8,0.089,-4,40*,-12,-7.7*,378*,7.3,
O=c1c2ccccc2nc(-c2ccccc2)n1-n1cccc1,-3,2.2,-8,0.97,0,-2*,nt,nt,M1 antag conf=632;mGluR4 antag=249
CC(C)(C)n1c(O)c(C=Nc2ccc3c(c2)CCC3)c(=O)[nH]c1=O,6,-0.34,-1,-0.2,-9,-0.018,nt,nt,
Cc1c(N=Cc2c(O)n(CCc3ccc(F)cc3)c(=O)[nH]c2=O)c(=O)n(-c2ccccc2)n1C,6,0.022,-5,0.9,-19,-4.8*,nt,nt,M1 antag conf=259*;mGluR4 antag=241
O=c1[nH]c(=O)n(Cc2ccco2)c(O)c1C=NCCCn1ccnc1,2,-0.38,-8,-0.38,-9,-2.8*,nt,nt,M1 antag conf=672;mGluR4 antag=262
CN1CC=C2C(C#N)=C(N)C(C#N)(C#N)C(c3ccncc3)C2C1 (stereo not given),3,-0.2,2,78*,2,-1.2,242*,212*,
CCC(C)N1CCN(Cc2ccccc2Br)CC1 (stereo not given),1,nt,nt,nt,nt,nt,nt,nt,
Cc1nc2ccccc2c(=O)n1-n1cnnc1,6,-1.3,-20,-0.7,-3,-2.7*,nt,nt,M1 antag conf=726;mGluR4 antag=236
